Experiment [1] has as its system Mus musculus. As to the kind of experiment: Analgesic activity in mouse assessed as reduction of formalin-induced early nociceptive behavior at 2 mg/kg, ip administered 10 mins before formalin challenge measured every 5 mins for 60 mins in presence of adenosine A1 receptor antagonist DPCPX. The experiment is classed as functional, organism-based. Further details: dose 2 mg/kg. The method in brief:
(§1)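 Mice, n = 8-10 per group, randomly assigned; drug or vehicle (0.9% NaCl) given i.p. 10 min before 1.25% formalin in saline (30 µL) into dorsal hind paw; DPCPX 3 mg/kg i.p. co-administered where stated. Lifting, licking, shaking, flinching timed every 5 min for 60 min; early phase 0-7 min, late 15-60 min; mean ± SEM.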

Experiment [2] relates to Mus musculus. As to the kind of experiment: Analgesic activity in mouse assessed as reduction of formalin-induced late nociceptive behavior at 2 mg/kg, ip administered 10 mins before formalin challenge measured every 5 mins for 60 mins in presence of adenosine A1 receptor antagonist DPCPX. Type of experiment: functional, organism-based. Further details: dose 2 mg/kg. In a few lines:
as §1

Calls of active or inactive are those of the source. The rule behind the calls is not given here.

Take `CCCn1c(=O)c2[nH]c(C3CCCC3)nc2n(CCC)c1=O`: the result with Mus musculus [1] and with Mus musculus [2] was inactive.

The values above are taken from ChEMBL document CHEMBL1153422, “N6-Cycloalkyl- and N6-bicycloalkyl-C5'(C2')-modified adenosine derivatives as high-affinity and selective agonists at the human A1 adenosine receptor with antinociceptive effects in mice” (J Med Chem, 2009).
